Screening data as filed in PubChem.
SMARCA2 act = increases SMARCA2 function in MMTV reporter cells; MG213 cells, MMTV-luciferase reporter, dexamethasone, overnight; activation, % at 9.1 µM; hit rate 1% among 370,000; in the data active = activation above about 7.8%
Efflux pump mplx = antifungal efflux pump inhibition, Nile Red retention | S. cerevisiae Candida pump triplex | inhibition, % at 10 µM | hit rate 0.44% among 330,000;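 active = plate passing quality check with inhibition over a set limit, or well fluorescence over plate mean plus 4 SD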;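 note: Nile Red retained in pooled yeast measured as flow cytometry median fluorescence; higher means more Nile Red kept so more efflux inhibition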
TAG inh = reduces triacylglycerol accumulation in H9c2 cells; hit rate 0.66% among 230,000; Nile Red lipid (TAG) fluorescence; cells loaded with 200 µM oleic acid; inhibition, % at 12.5 µM;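 active = pattern-corrected inhibition of lipid staining of at least 50% with the nuclear-stain viability signal not falling by more than 50%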
AHR act = human AHR activation; P35869; AHR-responsive luciferase reporter cells, luminescence; activation, % at 5 µM; hit rate 2.5% among 320,000; in the data active = activation above about 47%
Tb MetRS inh = blocks T. brucei methionyl-tRNA synthetase activity; purified T. brucei MetRS, ATP depletion, Kinase-Glo luminescence; inhibition, % at 11.9 µM; hit rate 0.4% among 360,000; AID 624268;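 active = inhibition above a per-plate cutoff of the control wells' mean inhibition plus 3 SD, cut at about 5.5% in these data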
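Material: T. brucei methionyl-tRNA synthetase, purified; reagent: substrates ATP, L-methionine and bulk Escherichia coli tRNA; dosing: 11.9 µM single point; timing: 15 min plus 2 h at 25 °C; detection: luminescence of leftover ATP; evaluation: % inhibition; control set: DMSO-only wells as low control; replicates: singlicate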
AHR act confirm = human AHR activation, confirmation | activation, % at 9 µM | hit rate 87% among 2,300 | shares compounds with AHR act | human cells, AHR-responsive luciferase reporter, luminescence; in the data active = activation above about 49%;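 note: HepG2 hepatoma cells carrying a DRE-driven firefly luciferase reporter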
PXR act counter = counter-screen for AHR activators: human PXR activators | shares compounds with AHR act | hit rate 88% among 2,300 | cell-based PXR reporter, luciferase luminescence | AID 434939 | activation, % at 11.6 µM; in the data active = activation above about 11%;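 note: human hepatoma DPX-2 cells expressing full-length human PXR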
Target sequence (O75469 whole entry, looked up): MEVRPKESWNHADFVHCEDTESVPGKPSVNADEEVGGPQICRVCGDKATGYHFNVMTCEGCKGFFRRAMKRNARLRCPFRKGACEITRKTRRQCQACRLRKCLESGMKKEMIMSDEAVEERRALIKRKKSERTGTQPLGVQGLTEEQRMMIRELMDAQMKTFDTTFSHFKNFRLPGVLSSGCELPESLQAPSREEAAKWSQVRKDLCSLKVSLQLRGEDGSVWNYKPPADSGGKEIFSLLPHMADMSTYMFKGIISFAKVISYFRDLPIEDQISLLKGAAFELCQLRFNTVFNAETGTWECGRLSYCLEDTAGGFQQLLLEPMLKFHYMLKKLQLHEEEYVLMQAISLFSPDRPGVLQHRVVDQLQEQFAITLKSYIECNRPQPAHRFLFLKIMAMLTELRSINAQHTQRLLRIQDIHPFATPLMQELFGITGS
Large screens that a line does not name were inactive (follow-up assays come after a bar, where shown). Rows were chosen to be rich in hits. Some 4.1% of all compounds tested hit in one or more screens of this group.

CCn1c2ccccc2c2cc(Nc3cc(C)nc4ncnn34)ccc21	AHR act 131.9 | AHR act confirm 88.9 | PXR act counter 89.9
CCOC(=O)c1c2ccc(OCC(=O)NN)cc2n2ccccc12	AHR act 86 | AHR act confirm 90 | PXR act counter 12
S=C1NC[C@H](Cc2ccccc2)N1CC1CCN(CCCC2CCCCC2)CC1	none (no result: Efflux pump mplx, TAG inh, AHR act, Tb MetRS inh)
Cc1cc2c(C)nc(-c3ccccc3)nc2o1	AHR act 116.4 | AHR act confirm 159.5 | PXR act counter 39.4
CN(C)c1nc(N)nc(-c2nc3ccccc3s2)n1	AHR act 79.7 (no result: TAG inh) | AHR act confirm 167.0
Cc1ccccc1Oc1ncnc2oc(-c3ccccc3)cc12	none
Cc1c(C)n(C(=O)CN2CCC(C)CC2)c2ccccc12	AHR act 83 | AHR act confirm 53 | PXR act counter 15
Cn1c(=O)c2cc(NC(=O)Cc3ccccc3F)ccc2n1C/C=C/c1ccccc1	none (no result: Efflux pump mplx, AHR act)
COc1ccc(C2=CCN(C)C(=O)N2c2ccc([N+](=O)[O-])cc2)cc1	none (no result: Efflux pump mplx, TAG inh, AHR act, Tb MetRS inh)
Cc1cccc(NC(=O)NCCCN2CCN(c3ccc(F)cc3)CC2)c1	none (no result: Efflux pump mplx, TAG inh, AHR act, Tb MetRS inh)
CCOc1ccc(NC(=O)c2cc(-c3ccc(Cl)cc3)nc3ccccc23)cc1	none (no result: Efflux pump mplx, TAG inh, AHR act, Tb MetRS inh)
N/C(=N\OC(=O)c1cccc2ccccc12)c1ccc(Br)cc1	AHR act 96.0 | AHR act confirm 98.9 | PXR act counter 15.2
COC(=O)[C@]12C[C@H](CC(=O)NCc3cccs3)C(=O)N(CCC3=CCCCC3)C1=C[C@H](C(C)(C)C)O[C@@H]2C	none (no result: Efflux pump mplx, TAG inh, AHR act, Tb MetRS inh)
COc1cccc(-c2nc(C(N)=O)c3[nH]c(=O)n(-c4cccc(Cl)c4)c3n2)c1OC	AHR act 89.1 | AHR act confirm 92.5 | PXR act counter 30.9
O=C(N/N=C/c1ccc(-n2ccnc2)cc1)c1cccs1	AHR act 96.9 | AHR act confirm 64.7 | PXR act counter 22.8
O=C(Nc1ccccc1OC(=O)c1ccc(Cl)cc1)c1ccc(Cl)cc1	AHR act 79 (no result: TAG inh) | AHR act confirm 83
COc1ccc(NC(=O)c2ccco2)cc1NC(=O)c1ccc(C)cc1	AHR act 93 | AHR act confirm 106 | PXR act counter 13
CCCNC(=O)c1ccc(COc2ccc(CCC)cc2OC)o1	AHR act 80 (no result: TAG inh) | AHR act confirm 80 | PXR act counter 41
COc1cc(-c2ccc3sc(-c4ccsc4)c(C#CCO)c3c2)cc(OC)c1OC	AHR act 80 | AHR act confirm 61 | PXR act counter 13
Cc1[nH]c2ccccc2c1SCc1ccccc1	AHR act 128 | AHR act confirm 103 | PXR act counter 38
CS(=O)(=O)c1nc(-c2cccs2)cc(C(F)(F)F)n1	none (no result: SMARCA2 act, TAG inh, Tb MetRS inh)
CC(=O)N1CCCN(C(=O)CN2C(=O)CC(C)(C)S(=O)(=O)c3ccccc32)CC1	none (no result: Efflux pump mplx, TAG inh, AHR act, Tb MetRS inh)
COc1ccc(NC(=S)Nc2cccc3cnccc23)cc1	none (no result: TAG inh)
O=C(c1cccc(S(=O)(=O)N2CCc3ccccc32)c1)N1CCN(c2ccccn2)CC1	AHR act 79.8 | AHR act confirm 93.1 | PXR act counter 199.9
Cn1ccnc1SCc1nc2c(cnn2-c2ccccc2)c(=O)[nH]1	AHR act 81.6 (no result: TAG inh) | AHR act confirm 84.6 | PXR act counter 16.0
Cc1[nH]c2ccccc2c1C(=O)CNc1nccs1	AHR act 83 | AHR act confirm inactive | PXR act counter 26
C/C(=C\C(=O)c1ccc(Br)cc1)NCc1ccccc1	AHR act 94.8 | AHR act confirm inactive | PXR act counter 26.7
C=CCc1c(C)nc(SC)nc1Nc1ccccc1	AHR act 104.4 | AHR act confirm 58.4 | PXR act counter 104.6
Cc1ccc(-c2cc(-c3cccc(F)c3)n[nH]2)c(O)c1	AHR act 126 | AHR act confirm 142 | PXR act counter 16
O=C(Nc1ccc(F)cc1)OC1CC2CC1[C@H]1CCCCN1C2 (stereo partly specified)	none (no result: Efflux pump mplx, TAG inh, AHR act, Tb MetRS inh)
O=C(N/N=C/c1c[nH]c2ccccc12)c1cc(-c2ccc3ccccc3c2)n[nH]1	AHR act 145 (no result: TAG inh) | AHR act confirm 53 | PXR act counter 12
CCOc1ccc(NC(=O)CNC(=O)COc2ccccc2)cc1	AHR act 121 (no result: TAG inh) | AHR act confirm inactive | PXR act counter 11
O=C(O)CN1C(=O)/C(=C\c2ccccc2OCc2ccc(Cl)cc2Cl)SC1=S	AHR act 82 | AHR act confirm 59 | PXR act counter 29
Cn1c(SCC(=O)NCc2ccccc2)nc2c([nH]c3ccccc32)c1=O	AHR act 84 (no result: SMARCA2 act, TAG inh, Tb MetRS inh) | AHR act confirm 97 | PXR act counter 126
FC(F)(F)c1cc(-c2ccccc2)nc(NCc2cccnc2)n1	AHR act 90.5 | AHR act confirm inactive | PXR act counter 42.9
FC(F)(F)c1cnc(N/N=C/c2ccncc2)c(Cl)c1	AHR act 92.8 | AHR act confirm 75.5 | PXR act counter 18.4
O=C(NC1CCCC1)c1cc2c(ccc3ccccc32)o1	AHR act 112 | AHR act confirm 66
CC(=O)CC[C@@H]1CC[C@]2(CCCN(C(=O)c3ccno3)C2)O1	none (no result: Efflux pump mplx, TAG inh, AHR act, Tb MetRS inh)
O=C(N[C@H](Cc1ccccc1)C(=O)N1CCN(Cc2ccccn2)CC1)[C@H]1O[C@@H](n2ccc(=O)[nH]c2=O)[C@H](O)[C@@H]1O	none (no result: Efflux pump mplx, TAG inh, AHR act, Tb MetRS inh)
O=C(NC(=S)Nc1sc2c(c1C(=O)O)CCCC2)c1ccccc1	AHR act 81 (no result: TAG inh) | AHR act confirm 112 | PXR act counter 16
CCOC(=O)[C@]12CCCC3=C1N(CCC3)C(=O)[C@@H](CC(=O)NCC1CCCCC1)C2	none (no result: Efflux pump mplx, TAG inh, AHR act, Tb MetRS inh)
CCCC[C@H](C(=O)N(CC)c1ccccc1)[C@@H](O)c1ccc(C(C)=O)cc1	none (no result: Efflux pump mplx, TAG inh, AHR act, Tb MetRS inh)
CN(C)c1cc(-c2ccc(Br)cc2)oc(=O)c1Cl	AHR act 85 | AHR act confirm 70 | PXR act counter 22
Cc1ccc2nc(CN(C)C(=O)[C@@H](Cc3ccccc3)NC(=O)[C@H]3O[C@@H](n4cnc(C(N)=O)n4)[C@H](O)[C@@H]3O)[nH]c2c1	none (no result: Efflux pump mplx, TAG inh, AHR act, Tb MetRS inh)
O=C(Nc1ccccc1)c1ccc(NCCN2C(=O)CCC2=O)c([N+](=O)[O-])c1	AHR act 80.8 | AHR act confirm 110.2 | PXR act counter 23.1
Cc1c(Cl)c([N+](=O)[O-])nn1Cc1ccc(C(=O)Nc2ccc(Cl)cn2)o1	none (no result: TAG inh)
CSc1ccc(C2NC(=O)c3c(sc4c3CCN(C)C4)N2)cc1 (stereo unspecified)	none
COc1ccc2c(c1)CN1C(=O)N(CCc3ccccc3)S(=O)(=O)CC21 (stereo unspecified)	none (no result: Efflux pump mplx, TAG inh, AHR act, Tb MetRS inh)
CN(C)C(=O)COc1ccc(S(=O)(=O)c2ccc(OCC(=O)N(C)C)cc2)cc1	AHR act 101.6 (no result: TAG inh) | AHR act confirm inactive | PXR act counter inactive
COCCCNC(=O)C[C@H]1C[C@@]2(C(=O)OC)C(=C[C@H](COCc3ccccc3)O[C@@H]2C)N(Cc2ccco2)C1=O	none (no result: Efflux pump mplx, TAG inh, AHR act, Tb MetRS inh)
COc1cc(NC(=O)c2cccs2)c(OC)cc1NC(=O)c1ccco1	AHR act 94 (no result: TAG inh) | AHR act confirm 117 | PXR act counter 10
COC(=O)[C@]12C[C@H](CC(=O)NCc3ccc(OC)c(OC)c3)C(=O)N(CCc3ccc(OC)c(OC)c3)C1=C[C@H](C(C)(C)C)O[C@@H]2C	none (no result: Efflux pump mplx, TAG inh, AHR act, Tb MetRS inh)
COc1cccc(-c2noc(-c3ccc(Br)o3)n2)c1	AHR act 84 | AHR act confirm 88 | PXR act counter inactive
CCCCNC(=O)C[C@@H]1C(=O)N2CCCC3=C2[C@@]1(C(=O)OC)CCCC3	none (no result: Efflux pump mplx, TAG inh, AHR act, Tb MetRS inh)
